Experimental data from different studies.
Each line is one published result; the experiments were not run side by side.
Medium: plasma

Compound	system	setting	measurement	value
Cn1cc(Nc2nc(N)nc(-c3cccc(-n4ccc5cc(C6CC6)cc(F)c5c4=O)c3CO)n2)cn1	human	oral, 300 mg, single dose, fasted, healthy volunteers	AUC(0-t)	11500 ng·h/mL
Cc1ccc(C(=O)Nc2ccc(CN3CCN(C)CC3)c(C(F)(F)F)c2)cc1C#Cc1cnc2[nH]ncc2c1	human	oral, 40 mg, single dose, healthy volunteers	AUC(0-t)	246 ng·h/mL
CN1CC[C@@H](c2c(O)cc(O)c3c(=O)cc(-c4ccc(C(F)(F)F)cc4Cl)oc23)[C@@H]1CO	human	oral, 150 mg, patients	AUC(0-t)	3760 ng·h/mL
CC[C@H](C)CCCCC(=O)N[C@@H](CCN)C(=O)N[C@H](C(=O)N[C@@H](CCN)C(=O)N[C@H]1CCNC(=O)[C@H]([C@@H](C)O)NC(=O)[C@H](CCN)NC(=O)[C@H](CCN)NC(=O)[C@H](CC(C)C)NC(=O)[C@@H](Cc2ccccc2)NC(=O)[C@H](CCN)NC1=O)[C@@H](C)O	human	intravenous, 0.75 mg/kg, single dose, infusion	AUC(0-t)	19600 ng·h/mL
CNC(=O)n1ccc2cc(Oc3ccnc(NC(=O)c4ccc(C5CCN(CCO)CC5)cc4)c3)c(OCCOC)cc21	human	oral, 35 mg, single dose, fasted, healthy volunteers	AUC(0-inf)	128 ng·h/mL
NC(=S)NN=Cc1ncccc1N	human	oral, 150 mg	AUC(0-inf)	1030 ng·h/mL
CC(C)n1c(Nc2cccnc2)nc2cnc(Nc3ccc(N4CCN(C)CC4)cc3)nc21	male human	oral, 100 mg	AUC(0-inf)	853 ng·h/mL
Cl.[2H]C([2H])([2H])CC(=O)c1cnc(NC(=O)C2CC2)cc1Nc1cccc(-c2ncn(C([2H])([2H])[2H])n2)c1OC	human	oral, 10 mg, multiple doses, once daily, steady state	AUC	796 ng·h/mL
COc1ccc([C@@H](O)c2cc(-c3ncnc4cc(N5CCOCC5)ccc34)c(F)cc2Cl)nn1	human	oral, 400 mg, single dose, patients	AUC(0-t)	14100 ng·h/mL
